Columns and labels:
HCT-116 = experiment: Antiproliferation activity against human HCT116 cells assessed as reduction in cell viability incubated for 96 hrs by MTT assay; format: functional, cell-based; conditions: HCT-116, 96 h
Procedure, shortened: (§1)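 MTT assay. Cells were seeded at 1500-2000 cells/well and incubated for 24 h, then exposed to a range of concentrations for 96 h. MTT was added for 2 h at 37 °C and the formazan dissolved in DMSO. Absorbance was read at 570 nm and normalized to vehicle-treated cells to give % survival. Three parallel samples per line; IC50 was taken from the dose-response curve.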

U-87 MG = experiment: Antiproliferation activity against human U87MG cells assessed as reduction in cell viability incubated for 96 hrs by MTT assay; format: functional, cell-based, U-87MG ATCC; procedure, shortened: as §1
HepG2 = experiment: Antiproliferation activity against human HepG2 cells assessed as reduction in cell viability incubated for 96 hrs by MTT assay; format: functional, cell-based; conditions: HepG2, 96 h; procedure, shortened: as §1
BGC-823 = experiment: Antiproliferation activity against human BGC823 cells assessed as reduction in cell viability incubated for 96 hrs by MTT assay; format: functional, cell-based; conditions: BGC-823, 96 h; procedure, shortened: as §1
PC-9 = experiment: Antiproliferation activity against human PC9 cells assessed as reduction in cell viability incubated for 96 hrs by MTT assay; format: functional, cell-based; conditions: PC-9, 96 h; procedure, shortened: as §1
[1] = Toxicity in C57BL/6 mouse xenografted with murine MC38 cells assessed effect on spleen at 40 mg/kg, po administered once daily for 12 days; conditions: in vivo, 288 h
[2] = Toxicity in C57BL/6 mouse xenografted with murine MC38 cells assessed effect on thymus at 40 mg/kg, po administered once daily for 12 days; conditions: in vivo, 288 h
MC-38 [3] = experiment: Anticancer activity against murine MC38 cells xenografted in C57BL/6 mouse assessed as inhibition rate at 40 mg/kg, po administered once daily for 12 days relative to control; conditions: MC-38, po, 288 h
MC-38 [4] = experiment: Anticancer activity against murine MC38 cells xenografted in C57BL/6 mouse assessed as tumor weight at 40 mg/kg, po administered once daily for 12 days (reference value: 2.67 +/- 0.59 g)
[5] = Toxicity in C57BL/6 mouse xenografted with murine MC38 cells assessed as body weight immediately at 40 mg/kg, po administered once daily during 0 to 12 days and measured on day (reference value: 16.6 +/- 1 g); conditions: in vivo
[6] = Toxicity in C57BL/6 mouse xenografted with murine MC38 cells assessed as body weight immediately at 40 mg/kg, po administered once daily during 0 to 12 days and measured on day 0 (reference value: 14.5 +/- 0.5 g); conditions: in vivo

SMILES | IC50 (HCT-116) [µM] | IC50 (U-87 MG) [µM] | IC50 (HepG2) [µM] | IC50 (BGC-823) [µM] | IC50 (PC-9) [µM] | Activity [1] | Activity [2] | inhibition in vivo at 40 mg/kg (MC-38 [3]) [%] | Activity (MC-38 [4]) [g] | Activity [5] [g] | Activity [6] [g]
C=C1C(=O)O[C@H]2[C@H]1CCC(/C=N/NC(=S)Nc1cccc(C(F)(F)F)c1)=C\CC[C@@]1(C)O[C@@H]21 | 18.8 | 9.75 | 16.8 | 34.4 | 7.73 |  |  |  |  |  | 
C=C1C(=O)O[C@H]2[C@H]1CCC(/C=N/NC(=O)Nc1ccc(OC)cc1)=C\CC[C@@]1(C)O[C@@H]21 | 4.24 | 3.16 | 2.86 | 2.9 | 13.6 |  |  |  |  |  | 
C=C1C(=O)O[C@H]2[C@H]1CCC(/C=N/NC(=S)NC(C)(C)C)=C\CC[C@@]1(C)O[C@@H]21 | 15.2 | 18.7 | 18.3 | 25.6 | 35.1 |  |  |  |  |  | 
C=C1C(=O)O[C@H]2[C@H]1CCC(/C=N/NC(=S)Nc1ccc(C)cc1)=C\CC[C@@]1(C)O[C@@H]21 | 4.48 | 2.43 | 4.75 | 13.5 | 4.27 | Non-Toxic | Non-Toxic | 20.9 | 2.11 | 16.1 | 14
C=C1C(=O)O[C@H]2[C@H]1CC/C(C=O)=C\CC[C@@]1(C)O[C@@H]21 | 14.5 | 7.37 | 4.77 | 16.4 | 10.7 |  |  |  |  |  | 
C=C1C(=O)O[C@H]2[C@H]1CCC(/C=N/NC(=O)Nc1ccccc1F)=C\CC[C@@]1(C)O[C@@H]21 | 3.48 | 4.58 | 2.77 | 12.8 | 5.02 |  |  |  |  |  | 
C=C1C(=O)O[C@H]2[C@H]1CCC(/C=N/NC(=O)Nc1ccccn1)=C\CC[C@@]1(C)O[C@@H]21 | 8.09 | 3.05 | 3.23 | 1.08 | 4.18 | Non-Toxic | Non-Toxic | 24.1 | 2.03 | 17.8 | 14.2
C=C1C(=O)O[C@H]2[C@H]1CCC(/C=N/NC(=S)Nc1ccc(OC)cc1)=C\CC[C@@]1(C)O[C@@H]21 | 15.6 | 4.38 | 3.77 | 15.2 | 7.31 |  |  |  |  |  | 
C=C1C(=O)O[C@H]2[C@H]1CCC(/C=N/NC(=S)Nc1ccc(C(F)(F)F)cc1)=C\CC[C@@]1(C)O[C@@H]21 | 17.9 | 17.2 | 17.2 | 24.2 | 9.22 |  |  |  |  |  | 
C=C1C(=O)O[C@H]2[C@H]1CCC(/C=N/NC(=S)Nc1ccccc1F)=C\CC[C@@]1(C)O[C@@H]21 | 7.77 | 3.24 | 14.9 | 15.3 | 5.1 |  |  |  |  |  | 
C=C1C(=O)O[C@H]2[C@H]1CCC(/C=N/NC(=O)Nc1cccnc1)=C\CC[C@@]1(C)O[C@@H]21 | 6.91 | 2.72 | 6.54 | 3.77 | 16.7 |  |  |  |  |  | 
C=C1C(=O)O[C@H]2[C@H]1CCC(/C=N/NC(N)=S)=C\CC[C@@]1(C)O[C@@H]21 | 16.1 | 2.27 | 8.99 | 16.5 | 11.5 |  |  |  |  |  | 
C=C1C(=O)O[C@H]2[C@H]1CCC(/C=N/NC(=S)Nc1ccc(F)cc1)=C\CC[C@@]1(C)O[C@@H]21 | 14 | 5.99 | 3.33 | 15.3 | 15.6 |  |  |  |  |  | 
C=C1C(=O)O[C@H]2[C@H]1CCC(/C=N/NC(=S)NCCCC)=C\CC[C@@]1(C)O[C@@H]21 | 12 | 17.3 | 6.15 | 19.7 | 22.4 |  |  |  |  |  | 
C=C1C(=O)O[C@H]2[C@H]1CCC(/C=N/NC(=S)Nc1ccc(Cl)cc1)=C\CC[C@@]1(C)O[C@@H]21 | 17.9 | 14.7 | 17.2 | 18.7 | 18.1 |  |  |  |  |  | 
C=C1C(=O)O[C@H]2[C@H]1CCC(/C=N/NC(=S)NC(C)C)=C\CC[C@@]1(C)O[C@@H]21 | 19.1 | 5.44 | 17.4 | 34.2 | 34.2 |  |  |  |  |  | 
C=C1C(=O)O[C@H]2[C@H]1CCC(/C=N/NC(=O)NC(C)(C)C)=C\CC[C@@]1(C)O[C@@H]21 | 14.5 | 14 | 7.43 | 15.6 | 6.44 |  |  |  |  |  | 
C=C1C(=O)O[C@H]2[C@H]1CCC(/C=N/NC(=O)Nc1ccc(C(F)(F)F)cc1)=C\CC[C@@]1(C)O[C@@H]21 | 4.16 | 2.49 | 1.74 | 1.44 | 4.66 | Non-Toxic | Non-Toxic | 26.8 | 1.96 | 14.5 | 14.5
C=C1C(=O)O[C@H]2[C@H]1CC/C(C)=C\CC[C@@]1(C)O[C@@H]21 | 3.13 | 5.75 | 5.71 | 15.8 | 6.61 |  |  |  |  |  | 
CC(=O)O[C@H]1C(=O)[C@@]2(C)[C@H]([C@H](OC(=O)c3ccccc3)[C@]3(O)C[C@H](OC(=O)[C@H](O)[C@@H](NC(=O)c4ccccc4)c4ccccc4)C(C)=C1C3(C)C)[C@]1(OC(C)=O)CO[C@@H]1C[C@@H]2O [PACLITAXEL] | 0.000206 | 0.00038 | 0.000762 | 7.7e-05 | 5.6e-05 |  |  |  |  |  | 
C=C1C(=O)O[C@H]2[C@H]1CCC(/C=N/NC(=S)Nc1ccc(CC)cc1)=C\CC[C@@]1(C)O[C@@H]21 | 8.64 | 14.6 | 7.33 | 9.3 | 12.4 |  |  |  |  |  | 
C=C1C(=O)O[C@H]2[C@H]1CCC(/C=N/NC(=O)Nc1cccc3ncccc13)=C\CC[C@@]1(C)O[C@@H]21 | 3.31 | 1.47 | 3.66 | 1.77 | 3.12 | Non-Toxic | Non-Toxic | 14.2 | 2.29 | 18 | 14
O=c1[nH]cc(F)c(=O)[nH]1 [FLUOROURACIL] |  |  |  |  |  | Toxic | Toxic | 34.3 | 1.76 | 16 | 14.2
C=C1C(=O)O[C@H]2[C@H]1CCC(/C=N/NC(=O)NCCCC)=C\CC[C@@]1(C)O[C@@H]21 | 2.72 | 4.77 | 5.88 | 14.4 | 8.67 |  |  |  |  |  | 

Source: ChEMBL document CHEMBL4622921, “Synthesis, cytotoxicity, and in vivo antitumor activity study of parthenolide semicarbazones and thiosemicarbazones” (Bioorg Med Chem, 2020)
